Here are results for five molecules from ChEMBL document CHEMBL2434847, “Design, synthesis, and structure-activity relationships of novel 6,7-disubstituted-4-phenoxyquinoline derivatives as potential antitumor agents” (Eur J Med Chem, 2013).

Assay [1] can be described thus: Cytotoxicity against human H460 cells after 72 hrs by MTT assay. To be noted: NCI-H460, 72 h.
The test system of assay [2] is A549. The experiment in a line: Cytotoxicity against human A549 cells after 72 hrs by MTT assay. To be noted: A549, 72 h. It is filed as functional, cell-based. The procedure, abridged:
(§1)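 Cells grown in MEM with 10% FBS; about 4 × 10³ cells per well, preincubated 24 h at 37 °C in 5% CO₂, then exposed to compound for 72 h. Each line tested three times; IC50 is mean of three determinations.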
On the technique in general: Formazan colour is commonly taken as a measure of viable cells.

Assay [3] concerns MKN-45. The assay is described as follows: Cytotoxicity against human MKN45 cells after 72 hrs by MTT assay. To be noted: MKN-45, 72 h.
The subject of assay [4] is HT-29. The assay is described as follows: Cytotoxicity against human HT-29 cells after 72 hrs by MTT assay. To be noted: HT-29, 72 h.
The nature of assay [5]: Cytotoxicity against human U87MG cells after 72 hrs by MTT assay. It is filed as functional, cell-based, U-87MG ATCC. To be noted: U-87 MG. Put shortly: as §1
Assay [6] concerns U-87 MG. The assay is described as follows: Ratio of foretinib IC50 to compound IC50 for human U87MG cells. It is filed as functional, U-87MG ATCC.
In assay [7] the target is Vascular endothelial growth factor receptor 2 (Homo sapiens, UniProt P35968). The assay is described as follows: Inhibition of VEGFR2 (unknown origin) using poly (Glu, Tyr) (4:1) as substrate after 30 mins by spectrophotometric analysis.
Sequence of Vascular endothelial growth factor receptor 2 (P35968 whole entry): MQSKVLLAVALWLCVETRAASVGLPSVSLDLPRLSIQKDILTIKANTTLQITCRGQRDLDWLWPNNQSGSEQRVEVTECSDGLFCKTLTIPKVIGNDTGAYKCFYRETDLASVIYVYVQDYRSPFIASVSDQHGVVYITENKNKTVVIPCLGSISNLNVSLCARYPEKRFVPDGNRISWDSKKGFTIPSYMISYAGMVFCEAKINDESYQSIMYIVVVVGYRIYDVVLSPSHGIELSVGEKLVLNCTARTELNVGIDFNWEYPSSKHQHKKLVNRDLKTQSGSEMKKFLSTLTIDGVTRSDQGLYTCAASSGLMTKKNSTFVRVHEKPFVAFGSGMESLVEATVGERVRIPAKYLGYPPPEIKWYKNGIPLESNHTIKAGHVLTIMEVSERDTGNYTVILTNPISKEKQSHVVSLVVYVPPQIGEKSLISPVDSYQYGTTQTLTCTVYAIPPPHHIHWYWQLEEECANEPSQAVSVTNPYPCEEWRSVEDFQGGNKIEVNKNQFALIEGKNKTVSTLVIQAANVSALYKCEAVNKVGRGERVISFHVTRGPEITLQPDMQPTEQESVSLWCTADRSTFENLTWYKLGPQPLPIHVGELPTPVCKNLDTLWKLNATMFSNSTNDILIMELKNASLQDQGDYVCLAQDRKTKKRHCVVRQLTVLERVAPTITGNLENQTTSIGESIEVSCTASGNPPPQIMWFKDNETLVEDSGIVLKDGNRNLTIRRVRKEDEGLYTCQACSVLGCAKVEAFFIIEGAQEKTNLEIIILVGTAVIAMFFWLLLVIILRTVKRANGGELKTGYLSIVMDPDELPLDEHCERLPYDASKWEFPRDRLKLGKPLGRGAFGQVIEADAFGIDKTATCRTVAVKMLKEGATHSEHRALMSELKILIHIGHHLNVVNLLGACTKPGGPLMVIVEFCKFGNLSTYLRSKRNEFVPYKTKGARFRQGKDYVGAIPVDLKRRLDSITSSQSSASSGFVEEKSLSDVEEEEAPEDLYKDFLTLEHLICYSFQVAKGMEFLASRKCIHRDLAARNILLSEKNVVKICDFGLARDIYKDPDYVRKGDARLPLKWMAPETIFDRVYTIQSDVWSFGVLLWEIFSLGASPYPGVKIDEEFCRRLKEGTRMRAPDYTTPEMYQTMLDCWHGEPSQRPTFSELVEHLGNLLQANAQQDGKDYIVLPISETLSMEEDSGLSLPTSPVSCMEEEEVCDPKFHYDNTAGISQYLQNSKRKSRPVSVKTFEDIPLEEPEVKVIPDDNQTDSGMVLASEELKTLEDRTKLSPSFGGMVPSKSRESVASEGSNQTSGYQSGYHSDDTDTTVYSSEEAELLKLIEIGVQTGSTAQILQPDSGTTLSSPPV
Assay [8] is described as follows: Ratio of foretinib IC50 to compound IC50 for human H460 cells. It is filed as functional.
Assay [9] concerns HT-29. The assay is described as follows: Ratio of foretinib IC50 to compound IC50 for human HT-29 cells. It is filed as functional.
Assay [10] deals with Mast/stem cell growth factor receptor Kit (Homo sapiens, UniProt P10721). The assay is described as follows: Inhibition of c-KIT (unknown origin) using poly (Glu, Tyr) (4:1) as substrate after 30 mins by spectrophotometric analysis.
Sequence of Mast/stem cell growth factor receptor Kit (P10721 whole entry): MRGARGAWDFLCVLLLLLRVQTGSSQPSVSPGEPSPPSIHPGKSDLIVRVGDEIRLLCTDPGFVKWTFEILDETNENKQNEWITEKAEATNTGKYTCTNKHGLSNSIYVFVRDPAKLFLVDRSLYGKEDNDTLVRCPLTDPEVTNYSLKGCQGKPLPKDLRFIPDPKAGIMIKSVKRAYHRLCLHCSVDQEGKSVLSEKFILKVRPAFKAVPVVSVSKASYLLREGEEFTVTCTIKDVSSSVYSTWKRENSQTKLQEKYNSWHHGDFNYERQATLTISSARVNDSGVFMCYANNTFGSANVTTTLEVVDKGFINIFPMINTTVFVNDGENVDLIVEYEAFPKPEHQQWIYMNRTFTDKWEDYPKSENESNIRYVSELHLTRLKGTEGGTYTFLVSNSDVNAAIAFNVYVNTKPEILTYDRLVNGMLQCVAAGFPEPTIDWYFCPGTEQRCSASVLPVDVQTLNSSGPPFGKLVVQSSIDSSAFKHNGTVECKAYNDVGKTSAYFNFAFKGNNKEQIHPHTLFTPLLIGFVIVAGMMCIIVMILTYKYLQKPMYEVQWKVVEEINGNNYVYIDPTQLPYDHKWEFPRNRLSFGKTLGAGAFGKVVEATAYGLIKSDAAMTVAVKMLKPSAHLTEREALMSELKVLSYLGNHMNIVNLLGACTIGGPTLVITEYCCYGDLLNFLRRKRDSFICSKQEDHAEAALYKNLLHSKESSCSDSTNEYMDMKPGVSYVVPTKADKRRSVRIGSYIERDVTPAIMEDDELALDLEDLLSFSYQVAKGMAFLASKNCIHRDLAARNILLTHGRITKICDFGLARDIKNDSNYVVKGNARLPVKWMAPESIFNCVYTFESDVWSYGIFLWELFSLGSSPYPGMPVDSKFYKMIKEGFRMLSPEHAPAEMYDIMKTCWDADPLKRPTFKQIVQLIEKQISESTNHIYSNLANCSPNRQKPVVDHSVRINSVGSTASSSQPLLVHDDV
Assay [11] has as its target T1, Receptor-type tyrosine-protein kinase FLT3 (Homo sapiens, UniProt P36888).
T1 sequence (P36888 whole entry): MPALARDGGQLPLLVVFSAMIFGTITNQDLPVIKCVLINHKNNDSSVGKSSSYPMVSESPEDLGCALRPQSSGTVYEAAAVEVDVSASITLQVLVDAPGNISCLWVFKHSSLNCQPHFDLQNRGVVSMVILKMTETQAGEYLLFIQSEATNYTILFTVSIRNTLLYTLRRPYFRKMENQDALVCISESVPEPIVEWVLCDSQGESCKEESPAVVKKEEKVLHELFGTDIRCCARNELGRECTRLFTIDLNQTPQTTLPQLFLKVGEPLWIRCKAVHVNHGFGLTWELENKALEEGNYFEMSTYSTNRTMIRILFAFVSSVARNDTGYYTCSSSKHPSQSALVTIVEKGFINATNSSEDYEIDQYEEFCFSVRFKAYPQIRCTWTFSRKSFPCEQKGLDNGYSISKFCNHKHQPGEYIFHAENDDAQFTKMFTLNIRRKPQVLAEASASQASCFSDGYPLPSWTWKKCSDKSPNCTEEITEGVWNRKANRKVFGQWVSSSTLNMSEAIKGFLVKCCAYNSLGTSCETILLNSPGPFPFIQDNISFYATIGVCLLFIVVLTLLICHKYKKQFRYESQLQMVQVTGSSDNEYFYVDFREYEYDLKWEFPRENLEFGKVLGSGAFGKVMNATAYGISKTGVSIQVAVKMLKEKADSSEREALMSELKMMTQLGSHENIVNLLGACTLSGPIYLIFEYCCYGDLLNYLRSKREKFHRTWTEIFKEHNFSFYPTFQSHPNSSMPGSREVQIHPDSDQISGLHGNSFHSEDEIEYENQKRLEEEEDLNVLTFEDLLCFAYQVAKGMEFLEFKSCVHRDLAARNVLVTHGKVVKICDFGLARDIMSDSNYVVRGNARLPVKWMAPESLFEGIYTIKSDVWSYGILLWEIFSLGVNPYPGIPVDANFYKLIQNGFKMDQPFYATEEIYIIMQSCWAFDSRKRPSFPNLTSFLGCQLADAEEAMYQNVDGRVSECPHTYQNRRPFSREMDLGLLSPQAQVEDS
The experiment in a line: Inhibition of FLT3 (unknown origin) using poly (Glu, Tyr) (4:1) as substrate after 30 mins by spectrophotometric analysis.

The target of assay [12] is Hepatocyte growth factor receptor (Homo sapiens, UniProt P08581). The experiment in a line: Inhibition of c-MET (unknown origin) using poly (Glu, Tyr) (4:1) as substrate after 30 mins by spectrophotometric analysis.
Assay [13] addresses Epidermal growth factor receptor (Homo sapiens, UniProt P00533). The experiment in a line: Inhibition of EGFR (unknown origin) using poly (Glu, Tyr) (4:1) as substrate after 30 mins by spectrophotometric analysis.
The target of assay [14] is Platelet-derived growth factor receptor beta (Homo sapiens, UniProt P09619). The experiment in a line: Inhibition of PDGFRbeta (unknown origin) using poly (Glu, Tyr) (4:1) as substrate after 30 mins by spectrophotometric analysis.
Sequence of Platelet-derived growth factor receptor beta (P09619 whole entry): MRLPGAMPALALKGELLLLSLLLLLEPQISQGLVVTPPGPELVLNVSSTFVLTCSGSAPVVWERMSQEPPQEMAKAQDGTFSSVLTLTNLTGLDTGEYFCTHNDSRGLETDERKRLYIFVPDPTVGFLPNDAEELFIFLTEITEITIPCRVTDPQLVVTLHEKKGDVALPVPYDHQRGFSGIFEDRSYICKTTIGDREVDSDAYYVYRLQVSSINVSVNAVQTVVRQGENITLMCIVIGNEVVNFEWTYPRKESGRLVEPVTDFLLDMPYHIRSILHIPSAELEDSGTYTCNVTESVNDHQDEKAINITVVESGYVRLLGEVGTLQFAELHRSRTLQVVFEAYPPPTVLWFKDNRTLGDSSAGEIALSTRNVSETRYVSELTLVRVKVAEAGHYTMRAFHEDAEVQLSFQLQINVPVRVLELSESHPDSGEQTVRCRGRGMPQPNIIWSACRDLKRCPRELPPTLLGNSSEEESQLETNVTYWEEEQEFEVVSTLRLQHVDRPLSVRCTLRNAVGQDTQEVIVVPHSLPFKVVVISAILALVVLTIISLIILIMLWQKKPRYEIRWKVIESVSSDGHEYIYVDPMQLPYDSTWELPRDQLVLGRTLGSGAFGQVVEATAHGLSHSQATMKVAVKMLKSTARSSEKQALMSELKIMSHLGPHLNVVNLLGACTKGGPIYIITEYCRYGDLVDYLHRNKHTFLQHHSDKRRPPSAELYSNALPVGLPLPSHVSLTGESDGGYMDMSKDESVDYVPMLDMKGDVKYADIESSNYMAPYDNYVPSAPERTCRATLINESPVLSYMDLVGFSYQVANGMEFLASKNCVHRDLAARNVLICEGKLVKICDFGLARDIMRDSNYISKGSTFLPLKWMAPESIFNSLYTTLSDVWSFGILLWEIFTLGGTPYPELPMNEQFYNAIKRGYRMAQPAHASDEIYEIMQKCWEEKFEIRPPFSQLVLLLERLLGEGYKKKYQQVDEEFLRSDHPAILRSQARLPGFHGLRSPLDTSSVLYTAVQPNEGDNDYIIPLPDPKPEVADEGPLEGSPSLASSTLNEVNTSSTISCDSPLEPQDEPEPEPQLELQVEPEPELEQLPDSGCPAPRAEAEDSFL

Each structure is given as a SMILES string.

The IC50 is the concentration needed to halve the response being measured. Low readings indicate inhibition by little substance, high ones a need for much substance.

Sequence of Epidermal growth factor receptor (P00533 whole entry): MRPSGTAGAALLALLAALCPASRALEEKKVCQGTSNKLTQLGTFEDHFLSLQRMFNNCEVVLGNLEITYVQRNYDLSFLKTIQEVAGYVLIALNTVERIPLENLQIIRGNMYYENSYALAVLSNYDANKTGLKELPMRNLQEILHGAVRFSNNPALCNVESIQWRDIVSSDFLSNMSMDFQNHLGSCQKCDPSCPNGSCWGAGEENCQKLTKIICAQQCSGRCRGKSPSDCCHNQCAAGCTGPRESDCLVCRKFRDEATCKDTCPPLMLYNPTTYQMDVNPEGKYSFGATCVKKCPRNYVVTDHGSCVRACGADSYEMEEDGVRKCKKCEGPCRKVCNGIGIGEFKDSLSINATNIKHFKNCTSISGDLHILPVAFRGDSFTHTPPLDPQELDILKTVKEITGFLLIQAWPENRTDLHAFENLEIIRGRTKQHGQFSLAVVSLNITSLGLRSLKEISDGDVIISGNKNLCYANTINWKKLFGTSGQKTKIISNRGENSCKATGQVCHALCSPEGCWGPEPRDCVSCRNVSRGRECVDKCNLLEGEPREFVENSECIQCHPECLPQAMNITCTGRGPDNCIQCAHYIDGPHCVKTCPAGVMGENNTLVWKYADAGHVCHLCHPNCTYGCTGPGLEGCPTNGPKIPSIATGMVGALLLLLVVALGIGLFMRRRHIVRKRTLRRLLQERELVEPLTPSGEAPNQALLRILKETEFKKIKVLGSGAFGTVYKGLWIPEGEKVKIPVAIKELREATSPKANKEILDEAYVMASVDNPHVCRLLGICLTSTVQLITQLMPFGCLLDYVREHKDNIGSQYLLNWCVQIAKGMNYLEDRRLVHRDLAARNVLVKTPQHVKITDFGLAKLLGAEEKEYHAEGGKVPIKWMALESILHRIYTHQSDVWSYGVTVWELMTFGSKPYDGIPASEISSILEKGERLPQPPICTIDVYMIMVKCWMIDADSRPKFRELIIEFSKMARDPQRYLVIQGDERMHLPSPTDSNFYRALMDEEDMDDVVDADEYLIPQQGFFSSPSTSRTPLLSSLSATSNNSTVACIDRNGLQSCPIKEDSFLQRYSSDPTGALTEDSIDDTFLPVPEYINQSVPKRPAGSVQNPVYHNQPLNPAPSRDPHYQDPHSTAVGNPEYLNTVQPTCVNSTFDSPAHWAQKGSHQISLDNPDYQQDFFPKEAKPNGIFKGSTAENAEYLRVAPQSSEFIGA

With `COc1cc2c(Oc3ccc(NC(=O)c4cc(-c5ccccc5)ccn4)cc3F)ccnc2cc1OCCCN1CCOCC1`, the IC50 amounted to 350 nM in [1]; 3450 nM in assay [2]; 280 nM in [3]; 330 nM in assay [4]; 1280 nM in [5].

On to `COc1cc2c(Oc3ccc(NC(=O)c4cc(-c5ccc(C)cc5)ccn4)cc3F)ccnc2cc1OCCCN1CCOCC1`, for which the IC50 worked out at 570 nM in assay [1]; 3450 nM in assay [2]; 440 nM in [3]; 290 nM in [4]; 6790 nM in assay [5].

Turning to `COc1cc2c(Oc3ccc(NC(=O)c4cc(-c5ccccc5)ccn4)cc3F)ccnc2cc1OCCCN1CCN(C)CC1`, the IC50 in assay [1] came to 91 nM; in [2], 340 nM; in assay [3], 150 nM; in [4], 82 nM; in [5], 1010 nM.

As for `COc1cc2c(Oc3ccc(NC(=O)c4cc(-c5ccc(C)cc5)ccn4)cc3F)ccnc2cc1OCCCN1CCN(C)CC1`, the half-maximal inhibitory concentration (IC50) in assay [1] turned out to be 37 nM; in [7], 532 nM; in assay [2] it was 100 nM; in assay [10] it was 450 nM; in assay [3] it was 73 nM; in assay [11], 1.08 nM. The IC50 in assay [12] was found to be 1.39 nM; in [4] it was 26 nM; in assay [13] it was 90 nM; in [14], 1.42 nM; in assay [5], 810 nM. The “Ratio IC50” value was found to be 1.2 in assay [6], 5.8 in assay [8] and 7.3 in [9].

`COc1cc2c(Oc3ccc(NC(=O)c4cc(-c5ccccc5C)ccn4)cc3F)ccnc2cc1OCCCN1CCN(C)CC1`: the half-inhibitory concentration (IC50) in assay [1] turned out to be 150 nM; in assay [2], 1330 nM; in assay [3], 240 nM; in assay [4], 180 nM; in assay [5], 2030 nM.
